Series [1] deals with T1, Tumor necrosis factor ligand superfamily member 11/11A (Mus musculus) (UniProt O35235+O35305). Nature of the series: Inhibition of RANKL-RANK protein-protein interaction in C57/BL6 mouse bone marrow macrophage assessed as suppression of M-CSF/mRANKL-induced osteoclastogenesis by measuring reduction in TRAP activity at 5 uM measured after 3 days by colorimetric assay relative to control. An outline of the steps:
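BMMs were incubated with the test compound at 5 μM, together with RANKL (50 ng/mL) and M-CSF (20 ng/mL), for 3 days. Osteoclastogenesis was then read out as tartrate-resistant acid phosphatase (TRAP) activity.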

Series [2] concerns the target T2, Tumor necrosis factor ligand superfamily member 11 (Homo sapiens, UniProt O14788).
T2 sequence (O14788 whole entry): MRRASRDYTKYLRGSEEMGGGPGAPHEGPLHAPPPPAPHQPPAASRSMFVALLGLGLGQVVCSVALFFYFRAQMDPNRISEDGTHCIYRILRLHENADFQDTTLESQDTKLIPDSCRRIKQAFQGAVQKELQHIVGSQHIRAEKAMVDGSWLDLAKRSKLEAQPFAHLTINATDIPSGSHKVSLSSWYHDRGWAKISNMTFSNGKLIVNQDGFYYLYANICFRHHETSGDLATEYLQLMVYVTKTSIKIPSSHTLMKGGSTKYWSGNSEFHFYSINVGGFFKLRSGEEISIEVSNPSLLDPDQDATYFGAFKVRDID
Nature of the series: Binding affinity to human RANKL by surface plasmon resonance analysis.

Series [3] concerns the target T3, Tumor necrosis factor ligand superfamily member 11 (Mus musculus, UniProt O35235).
T3 sequence (O35235 whole entry): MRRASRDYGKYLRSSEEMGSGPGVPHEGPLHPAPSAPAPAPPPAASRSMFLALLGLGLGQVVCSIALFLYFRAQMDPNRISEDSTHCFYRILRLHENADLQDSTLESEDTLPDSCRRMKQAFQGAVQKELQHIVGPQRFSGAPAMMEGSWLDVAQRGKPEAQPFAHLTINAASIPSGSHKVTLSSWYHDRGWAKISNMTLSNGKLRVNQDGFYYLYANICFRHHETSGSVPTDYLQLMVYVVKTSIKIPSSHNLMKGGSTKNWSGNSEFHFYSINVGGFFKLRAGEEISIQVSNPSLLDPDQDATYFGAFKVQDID
Nature of the series: Binding affinity to mouse N-terminal His6-Trx-tagged RANKL ectodomain (157 to 316 residues) expressed in Escherichia coli BL21 (DE3) by isothermal titration calorimetric assay. On the technique in general: Isothermal titration calorimetry measures the heat released or taken up as one component is titrated into another.

The target of series [4] is T1, Tumor necrosis factor ligand superfamily member 11/11A (Mus musculus). Put plainly: Inhibition of RANKL-RANK protein-protein interaction in C57/BL6 mouse bone marrow macrophage assessed as suppression of M-CSF/mRANKL-induced osteoclast differentiation by measuring decrease in nuclei number of F-actin ring formation at 5 uM supplemented with fresh medium containing compounds every 2 days for 5 to 6 days by rhodamine phalloidin/DAPI staining-based microscopic analysis. The format is protein assay.

The target is the same in series [5]. Put plainly: Inhibition of RANKL-RANK protein-protein interaction in C57/BL6 mouse bone marrow macrophage assessed as suppression of M-CSF/mRANKL-induced osteoclast differentiation by measuring decrease in multinucleated TRAP+ cells at 5 uM supplemented with fresh medium containing compounds every 2 days for 5 to 6 days by TRAP staining-based microscopic analysis. The format is cell-based. An outline of the steps:
(§1)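 Bone marrow macrophages were exposed to the test compound at the indicated concentrations for 5 days under M-CSF/RANKL stimulation. TRAP-positive multinucleated cells were then counted as the measure of osteoclast formation.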

A short description of series [6]: Cytotoxicity against M-CSF-stimulated C57/BL6 mouse bone marrow macrophages assessed as cell viability at 10 uM measured after 2 days by MTT assay (reference value: 100%). The note with it: M-CSF-stimulated bone marrow macrophages (BMDM), read-out: Activity. The format is cell-based. In general terms: Tetrazolium assays rely on reduction of a dye to a coloured formazan, in cell work by metabolically active cells.

In series [7] the target is T1, Tumor necrosis factor ligand superfamily member 11/11A (Mus musculus). Put plainly: Inhibition of RANKL-RANK protein-protein interaction in C57/BL6 mouse bone marrow macrophage assessed as suppression of M-CSF/mRANKL-induced osteoclast differentiation by measuring decrease in multinucleated TRAP+ cells supplemented with fresh medium containing compounds every 2 days for 5 to 6 days by TRAP staining-based microscopic analysis. The series is classed as cell-based. An outline of the steps:
as §1

Series [8] shares this target. Nature of the series: Inhibition of RANKL-RANK protein-protein interaction in C57/BL6 mouse bone marrow macrophage assessed as suppression of M-CSF/mRANKL-induced osteoclast differentiation by measuring decrease in nuclei size of F-actin ring formation at 5 uM supplemented with fresh medium containing compounds every 2 days for 5 to 6 days by rhodamine phalloidin/DAPI staining-based microscopic analysis. The series is classed as protein assay.

pKd: −log10 of the molar value. Active and inactive are the calls of the source. The calls are words filed in the database; no cut-off is given here. Bridge positions count the residues as written; N and C are the ends. Peptide text beside a SMILES is read from it.

The results in this text go back to ChEMBL document CHEMBL4396880, “Development of Small-Molecules Targeting Receptor Activator of Nuclear Factor-κB Ligand (RANKL)-Receptor Activator of Nuclear Factor-κB (RANK) Protein-Protein Interaction by Structure-Based Virtual Screening and Hit Optimization” (J Med Chem, 2019).

For orientation: inhibition means the share of the control response that was lost under treatment. For orientation: pKd means −log10 of the Kd, conventionally taken in molar units. High values mean a low Kd, low ones a high Kd.

T1 sequence (O35305 31-625 partner limits assumed, one chain of several): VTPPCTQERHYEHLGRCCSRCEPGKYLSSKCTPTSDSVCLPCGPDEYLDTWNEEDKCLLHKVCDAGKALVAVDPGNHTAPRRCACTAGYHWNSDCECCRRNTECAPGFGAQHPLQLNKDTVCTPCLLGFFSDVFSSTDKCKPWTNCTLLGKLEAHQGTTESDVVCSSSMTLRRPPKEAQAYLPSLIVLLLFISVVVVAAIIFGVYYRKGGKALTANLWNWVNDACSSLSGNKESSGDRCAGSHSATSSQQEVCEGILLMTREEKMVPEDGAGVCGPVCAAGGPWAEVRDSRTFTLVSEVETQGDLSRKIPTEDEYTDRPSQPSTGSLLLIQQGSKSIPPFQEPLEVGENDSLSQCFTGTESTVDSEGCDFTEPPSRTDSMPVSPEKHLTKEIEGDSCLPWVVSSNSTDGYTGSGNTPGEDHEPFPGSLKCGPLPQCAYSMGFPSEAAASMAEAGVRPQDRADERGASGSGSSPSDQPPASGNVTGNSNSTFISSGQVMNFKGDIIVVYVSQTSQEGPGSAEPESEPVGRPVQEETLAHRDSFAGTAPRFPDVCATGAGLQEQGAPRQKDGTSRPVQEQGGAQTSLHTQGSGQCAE

As to `Cc1cccc(C)c1NCC(Cc1c[nH]c2ccccc12)NC(=O)CCc1ccccc1` (centres undefined), in series [1], the inhibition is 23.1%.

As for `Cc1ccccc1NC(=O)C(Cc1c[nH]c2ccccc12)NC(=O)CCc1ccccc1` (centres undefined), in series [1], the inhibition was determined as 74.2%.

As to `CC[C@H](C)[C@H](NC(=O)[C@H](CC(C)C)NC(=O)[C@H](Cc1ccc(O)cc1)NC(=O)[C@@H]1CSSC[C@H](NC(=O)[C@@H](N)Cc2ccc(O)cc2)C(=O)N[C@@H](CCC(=O)O)C(=O)N[C@@H]([C@@H](C)CC)C(=O)N[C@@H](CCC(=O)O)C(=O)N[C@@H](Cc2ccccc2)C(=O)N1)C(=O)N[C@@H](CCCNC(=N)N)C(=O)O` (H-YCEIEFCYLIR-OH; disulfide 2-7), the pKd in series [2] and in series [3] was 3.55 throughout.

With `N=C(N)NCCC[C@H](NC(=O)[C@H](CCCNC(=N)N)NC(=O)[C@H](Cc1ccc(O)cc1)NC(=O)[C@@H]1CSSC[C@H](NC(=O)[C@@H](N)Cc2ccc(O)cc2)C(=O)N[C@@H](Cc2c[nH]c3ccccc23)C(=O)N[C@@H](CC(N)=O)C(=O)N[C@@H](CO)C(=O)N[C@@H](CC(=O)O)C(=O)N[C@@H](CS)C(=O)N[C@@H](CCC(=O)O)C(=O)N[C@@H](CS)C(=O)N1)C(=O)O` (H-YCWNSDCECCYRR-OH; disulfide 2-10), the pKd in series [2] and in series [3] was 4.76 throughout.

In turn, `Cc1cccc(C)c1NC(=O)C(Cc1c[nH]c2cc(F)ccc12)NC(=O)CCc1ccccc1` (racemic) gave a negative-log Kd (pKd) in series [2] of 5.46. In addition, the inhibition result in series [4] is “Dose-dependent effect”; in series [5] it was 100%; in series [1], 89.4%; in series [7], “Dose-dependent effect”; in series [8] it was “Dose-dependent effect”. Besides, in series [6], the viability at 48 h, 10 µM was 103%.

As for `Cc1cccc(C)c1NC(=O)C(Cc1c[nH]c2ccccc12)NC(=O)CCc1ccc(Cl)cc1` (racemic), the negative-log Kd (pKd) in series [2] was 5.51. The inhibition entry in series [4] was “Dose-dependent effect”; in series [5], 100%; in series [1] it was 89%; in series [7] it was “Dose-dependent effect”; in series [8] it was “Dose-dependent effect”. In addition, in series [6], the viability at 48 h, 10 µM came to 102%.

As to `Cc1cccc(C)c1NC(=O)C(Cc1c[nH]c2ccccc12)NC(=O)CCc1ccccc1` (racemic) [listing 1 of 2 here], in series [2], the negative logarithm of the Kd (pKd) was 5.57. In series [6], the viability at 48 h, 10 µM stood at 110%.

In the case of `CN(C)c1ccc(NC(=O)C(Cc2c[nH]c3ccccc23)NC(=O)CCc2ccccc2)cc1` (racemic), in series [1], the inhibition came to 70.6%.

As for `COc1ccc(CCC(=O)NC(Cc2c[nH]c3ccccc23)C(=O)Nc2c(C)cccc2C)cc1` (racemic), in series [1], the inhibition is 16.9%.

Take `COc1ccc(NC(=O)C(Cc2c[nH]c3ccccc23)NC(=O)CCc2ccccc2)cc1` (racemic): in series [1], the inhibition was determined as 59%.

As to `COc1ccc2[nH]cc(CC(NC(=O)CCc3ccccc3)C(=O)Nc3c(C)cccc3C)c2c1` (racemic), the inhibition in series [1] came out at 84.4%.

For `COc1cccc(CCC(=O)NC(Cc2c[nH]c3ccccc23)C(=O)Nc2c(C)cccc2C)c1` (racemic), the inhibition in series [1] is 41.7%.

For `CS(=O)(=O)c1ccc(NC(=O)C(Cc2c[nH]c3ccccc23)NC(=O)CCc2ccccc2)cc1` (racemic), the inhibition in series [1] was determined as 69.9%.

For the molecule `Cc1ccc(NC(=O)C(Cc2c[nH]c3ccccc23)NC(=O)CCc2ccccc2)cc1` (racemic), in series [1], the inhibition was 69.9%.

For the molecule `Cc1cccc(C)c1NC(=O)C(Cc1c[nH]c2ccc(F)cc12)NC(=O)CCc1ccccc1` (racemic), the inhibition in series [1] is 83.9%.

With `Cc1cccc(C)c1NC(=O)C(Cc1c[nH]c2ccccc12)NC(=O)CCC1CC1` (racemic), in series [1], the inhibition amounted to 57.4%.

As to `Cc1cccc(C)c1NC(=O)C(Cc1c[nH]c2ccccc12)NC(=O)CCC1CCCC1` (racemic), the inhibition in series [1] was 14%.

Regarding `Cc1cccc(C)c1NC(=O)C(Cc1c[nH]c2ccccc12)NC(=O)CCC1CCCCC1` (racemic), in series [1], the inhibition was determined as 35.4%.

`Cc1cccc(C)c1NC(=O)C(Cc1c[nH]c2ccccc12)NC(=O)CCCCc1ccccc1` (racemic): the inhibition in series [1] turned out to be 82%.

On to `Cc1cccc(C)c1NC(=O)C(Cc1c[nH]c2ccccc12)NC(=O)CCCc1ccccc1` (racemic), for which, in series [1], the inhibition came out at 79.3%.

Take `Cc1cccc(C)c1NC(=O)C(Cc1c[nH]c2ccccc12)NC(=O)CCc1ccc(F)cc1` (racemic): in series [1], the inhibition is 33.6%.

For `Cc1cccc(C)c1NC(=O)C(Cc1c[nH]c2ccccc12)NC(=O)CCc1cccc(Cl)c1` (racemic), the inhibition in series [1] is 69.5%.

For `Cc1cccc(C)c1NC(=O)C(Cc1c[nH]c2ccccc12)NC(=O)CCc1cccc(F)c1` (racemic), the inhibition in series [1] came out at 56.8%.

Turning to `Cc1cccc(C)c1NC(=O)C(Cc1c[nH]c2ccccc12)NC(=O)CCc1ccccc1` (racemic) [listing 2 of 2 here], the inhibition result is “Dose-dependent effect” in series [4]; 100% in series [5]; 90.3% in series [1]; “Dose-dependent effect” in series [7]; “Dose-dependent effect” in series [8].

`Cc1cccc(C)c1NC(=O)C(Cc1c[nH]c2ccccc12)NC(=O)CCc1cccnc1` (racemic): the inhibition in series [1] amounted to 66.5%.

With `Cc1cccc(C)c1NC(=O)C(Cc1c[nH]c2ccccc12)NC(=O)CCc1cccs1` (racemic), the inhibition in series [1] was determined as 65.4%.

Turning to `Cc1cccc(C)c1NC(=O)C(Cc1c[nH]c2ccccc12)NC(=O)CCc1ccncc1` (racemic), in series [1], the inhibition was 41.4%.

In the case of `Cc1cccc(C)c1NC(=O)C(Cc1c[nH]c2ccccc12)NC(=O)CCc1ccsc1` (racemic), the inhibition in series [1] is 52.2%.

As for `Cc1cccc(C)c1NC(=O)C(Cc1c[nH]c2ccccc12)NC(=O)CCc1nccs1` (racemic), the inhibition in series [1] amounted to 86.3%.

In the case of `Cc1cccc(C)c1NC(=O)C(Cc1c[nH]c2ccccc12)NC(=O)Cc1ccccc1` (racemic), the inhibition in series [1] was 52.1%.

Consider `Cc1cccc(C)c1NC(=O)C(Cc1c[nH]c2ccccc12)NCCCCCc1ccccc1` (racemic), for which the inhibition in series [1] stood at 87.2%.

As for `Cc1cccc(C)c1NC(=O)C(Cc1c[nH]c2ccccc12)NCCCCc1ccccc1` (racemic), the inhibition in series [1] stood at 83.3%.

As to `Cc1cccc(C)c1NC(=O)C(Cc1c[nH]c2ccccc12)NCCc1ccccc1` (racemic), in series [1], the inhibition turned out to be 76.5%.

In the case of `O=C(CCc1ccccc1)NC(Cc1c[nH]c2ccccc12)C(=O)Nc1ccc(C(F)(F)F)cc1` (racemic), in series [1], the inhibition turned out to be 72%.

For `O=C(CCc1ccccc1)NC(Cc1c[nH]c2ccccc12)C(=O)Nc1ccc(F)cc1` (racemic), the inhibition in series [1] was found to be 70.3%.

Consider `O=C(CCc1ccccc1)NC(Cc1c[nH]c2ccccc12)C(=O)Nc1ccc(N2CCOCC2)cc1` (racemic), for which the inhibition in series [1] is 64.8%.

For `O=C(CCc1ccccc1)NC(Cc1c[nH]c2ccccc12)C(=O)Nc1ccccc1` (racemic), the inhibition in series [1] is 55.3%.

On to `O=C(CCc1ccccc1)NC(Cc1c[nH]c2ccccc12)C(=O)Nc1ccccc1F` (racemic), for which the inhibition in series [1] is 74%.

For `Cc1cccc(C)c1NC(=O)C(Cc1c[nH]c2ccccc12)NC(=O)CCc1ccccc1` (single isomer, unassigned; (+)), the inhibition entry in series [1] was “Active”.

With `Cc1cccc(C)c1NC(=O)C(Cc1c[nH]c2ccccc12)NC(=O)CCc1ccccc1` (single isomer, unassigned; (-)), in series [1], the inhibition entry is “Active”.
